PubChem BioAssay
The source made the active and inactive calls.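 Rule for the calls, unless noted: active = mean duplicate potentiation above the buffer control mean plus 5 SD of buffer wells; inactive = the rest.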

What was measured:
[1] = thallium flux activation in parental CHO cells, counter-screen for KCNQ1 potentiator project (AID 493006;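 active = duplicate-averaged activation above buffer control mean plus 5 SD of those controls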); settings: parental CHO-K1 cells, FluxOR thallium flux, at 10 µM; stronger effect = higher value
Method in brief: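 Test system: parental CHO-K1 cells, FluxOR dye-loaded / Probe or stimulus: potassium plus thallium depolarizing stimulus, 5x stock 12.5 mM K2SO4, Tl2SO4 / Timing: overnight 37 °C plating, 90 min dye, 20 min dark compound / Measured by: kinetic thallium-flux fluorescence / Read-out: max-minus-min fluorescence over baseline, percent of buffer-to-R-L3 span / Benchmarks: buffer and R-L3 controls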

[2] = biological target: Potassium voltage-gated channel subfamily KQT member 1 (Homo sapiens) (UniProt P51787); test: KCNQ1 potassium channel potentiators, confirmation, FluxOR thallium flux, CHO cells, duplicates (AID 493007;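 active = potentiation averaged over duplicate wells exceeding buffer-only control mean by more than 3 SD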;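 for outcome: cells depolarized by a potassium plus thallium sulfate stimulus after compound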;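 for potentiation: 0% = buffer-only wells and 100% = R-L3 activator control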); settings: KCNQ1 cell line, FluxOR thallium flux fluorescence, at 10 µM; stronger effect = higher value, % of reference activator effect, buffer zero
Method in brief: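 Assay system: CHO cells carrying KCNQ1 | Controls: Buffer and R-L3 controls | Schedule: FluxOR dye loading 90 min, compound exposure 20 min, room temperature | Read-out: Baseline-normalized fluorescence change, percent of buffer-to-R-L3 range | Replicates: Each compound tested in duplicate | Technique: Kinetic thallium influx fluorescence with FluxOR dye, 10 s baseline, 110 s post-stimulus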

[3] = biological target: Potassium voltage-gated channel subfamily KQT member 2 (Rattus norvegicus) (UniProt O88943); test: rat KCNQ2 channel potentiation, selectivity assay for KCNQ1 potentiator project, KCNQ2-CHO-K1 cells (AID 493009); settings: FluxOR thallium flux fluorescence, at 10 µM; stronger effect = higher value, scaled: buffer 0, activator control 100;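 note: assay conditions were tuned for KCNQ1 rather than KCNQ2 modulators; signal is max minus min fluorescence divided by baseline after thallium stimulus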
[4] = biological target: Potassium voltage-gated channel subfamily KQT member 1 (Homo sapiens) (UniProt P51787); test: KCNQ1 channel current potentiators, confirmation, orthogonal assay for KCNQ1 potentiator project, IonWorks patch clamp, KCNQ1-CHO cells (AID 493184;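 active = current rise at least 3 SD above the untreated control mean in each of two repeat wells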;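 for current potentiation: percent change of the same well's current before compound addition so 0% = no change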); settings: automated patch clamp current, at 10 µM; stronger effect = higher value
Method in brief: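 Material: KCNQ1-expressing CHO cells; doses: 10 µM final, single point; probe or stimulus: voltage step from -90 mV holding to +40 mV, 2,000 ms; signal: automated voltage clamp, amphotericin B perforated patch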

Sequence of Potassium voltage-gated channel subfamily KQT member 2 (Rattus norvegicus) (O88943 whole entry, looked up): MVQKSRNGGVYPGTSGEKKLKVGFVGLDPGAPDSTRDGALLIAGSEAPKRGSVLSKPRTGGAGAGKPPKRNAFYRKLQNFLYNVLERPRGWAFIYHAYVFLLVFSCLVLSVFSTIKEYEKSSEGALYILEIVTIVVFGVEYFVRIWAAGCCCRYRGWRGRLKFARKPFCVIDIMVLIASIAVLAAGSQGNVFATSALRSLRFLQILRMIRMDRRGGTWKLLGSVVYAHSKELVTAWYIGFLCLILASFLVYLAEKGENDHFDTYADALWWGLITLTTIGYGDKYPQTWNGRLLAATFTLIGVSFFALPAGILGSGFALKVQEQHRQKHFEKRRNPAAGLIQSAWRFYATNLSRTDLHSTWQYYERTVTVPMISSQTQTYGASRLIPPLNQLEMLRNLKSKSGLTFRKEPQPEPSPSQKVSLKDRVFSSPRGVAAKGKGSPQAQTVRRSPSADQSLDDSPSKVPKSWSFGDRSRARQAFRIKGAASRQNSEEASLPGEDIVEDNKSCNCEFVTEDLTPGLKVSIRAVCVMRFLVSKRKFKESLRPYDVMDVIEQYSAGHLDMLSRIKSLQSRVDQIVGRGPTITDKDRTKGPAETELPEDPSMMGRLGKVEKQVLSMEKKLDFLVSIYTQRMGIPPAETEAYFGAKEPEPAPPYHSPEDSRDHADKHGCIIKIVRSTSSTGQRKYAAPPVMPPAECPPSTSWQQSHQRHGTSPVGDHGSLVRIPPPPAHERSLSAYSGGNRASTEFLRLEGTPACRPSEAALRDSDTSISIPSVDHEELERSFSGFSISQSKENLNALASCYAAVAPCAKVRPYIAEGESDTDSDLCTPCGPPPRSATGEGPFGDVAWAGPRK
Sequence of Potassium voltage-gated channel subfamily KQT member 1 (Homo sapiens) (P51787 whole entry, looked up): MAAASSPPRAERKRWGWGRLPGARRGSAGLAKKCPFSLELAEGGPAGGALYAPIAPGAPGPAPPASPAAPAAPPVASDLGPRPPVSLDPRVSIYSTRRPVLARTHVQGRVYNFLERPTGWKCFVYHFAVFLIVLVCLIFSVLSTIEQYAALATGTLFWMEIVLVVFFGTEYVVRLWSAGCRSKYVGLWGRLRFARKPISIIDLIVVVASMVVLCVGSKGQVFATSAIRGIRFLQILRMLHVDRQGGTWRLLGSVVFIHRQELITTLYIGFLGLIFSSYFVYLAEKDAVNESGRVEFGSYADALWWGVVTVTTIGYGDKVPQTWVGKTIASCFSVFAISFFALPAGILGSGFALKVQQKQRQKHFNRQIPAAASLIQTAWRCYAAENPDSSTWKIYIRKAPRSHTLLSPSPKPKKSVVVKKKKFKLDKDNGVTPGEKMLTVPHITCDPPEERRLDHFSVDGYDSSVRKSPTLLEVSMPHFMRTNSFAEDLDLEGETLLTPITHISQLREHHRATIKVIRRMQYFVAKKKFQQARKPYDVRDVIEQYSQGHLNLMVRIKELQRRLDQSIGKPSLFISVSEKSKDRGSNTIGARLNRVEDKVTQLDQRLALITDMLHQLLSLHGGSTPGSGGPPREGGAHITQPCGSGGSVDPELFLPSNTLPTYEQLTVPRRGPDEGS

| Compound | activation [1] | potentiation [2] | potentiation [3] | outcome [4] | outcome [1] | outcome [2] | outcome [3] | current potentiation [4] |
| --- | --- | --- | --- | --- | --- | --- | --- | --- |
| N#CC(c1ccc(Cl)cc1)c1ccc2c(C(F)(F)F)cc(C(F)(F)F)nc2n1 (stereo not given) | 296% (active) | 145% (active) | 407% (active) | inactive |  |  |  |  |
| CCOc1ccc(S(=O)(=O)N2CCCC(C(=O)NCCN3CCOCC3)C2)cc1Cl (stereo not given) | 260% (active) | 108% (active) | 250% (active) | inactive |  |  |  |  |
| COc1cc(C(=O)NC(=S)N(CCc2ccccc2)CCc2ccccc2)cc(OC)c1OC | 198% (active) | 104% (active) | 256% (active) | inactive |  |  |  |  |
| Cc1cc(C)n(CCNS(=O)(=O)c2ccccc2)n1 |  |  |  | inactive | inactive | inactive | inactive |  |
| CC1CN(C(=S)NC(=O)c2ccc(Cl)cc2)CC(C)O1 (stereo not given) | 144% (active) | 24% (active) | 152% (active) | inactive |  |  |  |  |
| C/C(N)=C(/C#N)C(=O)CSc1nc2ccccc2c(=O)n1Cc1ccc(F)cc1 | 178% (active) | 48.5% (active) | 194% (active) | inactive |  |  |  |  |
| Cc1ccc(S(=O)(=O)N(C)c2nc3ccccc3[nH]c2=S)cc1 |  | 42.5% (active) | 197% (active) | inactive | inactive |  |  |  |
| CCCc1cc(-c2n[nH]c(=S)n2C(C)c2ccccc2)cs1 (stereo not given) | 139% (active) | 37% (active) |  | inactive |  |  | inactive |  |
| CCC(CC)c1nnc(NC(=O)c2cc(C(=O)OC)cc([N+](=O)[O-])c2)s1 | 366% (active) | 179% (active) | 419% (active) | inactive |  |  |  |  |
| CSc1nnc(-c2ccccc2)o1 |  |  |  | inactive | inactive | inactive | inactive |  |
| Cc1ccc(C)c(NC(=S)NNC(=O)c2csc3c2CCC(C)C3)c1 (stereo not given) | 242% (active) | 116% (active) | 322% (active) | inactive |  |  |  |  |
| Cc1ccc(SCC2(O)CCN(S(=O)(=O)c3ccc(Cl)cc3)CC2)cc1 |  |  |  | inactive | inactive | inactive | inactive |  |
| CCOCCc1c(O)nc(SC)[nH]c1=O |  |  |  | inactive | inactive | inactive | inactive |  |
| COc1ccc(-c2csc(NC(=O)C3=NN(c4ccccc4)C(=O)CC3)n2)cc1 |  | 146% (active) |  |  | inactive |  | inactive | 101% (active) |
| CCCCOC(=O)c1cc(C)nc2ccc(Br)cc12 | 306% (active) | 172% (active) | 320% (active) | inactive |  |  |  |  |
| CC(=O)N/C(=C/c1ccc2c(c1)OCO2)C(=O)O |  |  |  | inactive | inactive | inactive | inactive |  |
| O=C(COc1ccccc1)N1CCN(S(=O)(=O)c2cccs2)CC1 |  |  |  | inactive | inactive | inactive | inactive |  |
| CCc1ccc(NC(=O)C(=O)NNC(=O)c2cccc(OC)c2)cc1 | 269% (active) | 124% (active) | 339% (active) | inactive |  |  |  |  |
| Cc1cc(Cl)ccc1OCC(=O)NNC(=O)C1CCCO1 (stereo not given) |  |  |  | inactive | inactive | inactive | inactive |  |
| CN1CCN(C=Nc2nc3ccccc3nc2N2CCCC2)CC1 |  |  |  | inactive | inactive | inactive | inactive |  |

| Compound | activation [1] | potentiation [2] | potentiation [3] | outcome [4] | outcome [1] | outcome [2] | outcome [3] | current potentiation [4] |
| --- | --- | --- | --- | --- | --- | --- | --- | --- |
| CCCn1c(=S)[nH]c2ccccc2c1=O | 153% (active) | 18.5% (active) | 168% (active) | inactive |  |  |  |  |
| O=S(=O)(NC(=S)NC1CCCCC1)c1ccc(Cl)cc1 | 191% (active) | 56.5% (active) | 199% (active) | inactive |  |  |  |  |
| CC(C)(C)NC(=O)C(=O)NNC(=O)c1ccc(C(C)(C)C)cc1 | 341% (active) | 112% (active) | 352% (active) | inactive |  |  |  |  |
| N#Cc1cn(CC(=O)NCC2CCCO2)c2ccccc12 (stereo not given) |  |  |  | inactive | inactive | inactive | inactive |  |
| O=C(N/N=C/c1ccccn1)c1sc2ccccc2c1Cl | 156% (active) | 41% (active) | 207% (active) | inactive |  |  |  |  |
| Fc1ccc(-c2csc(=S)[nH]2)cc1 | 416% (active) | 120% (active) | 398% (active) | inactive |  |  |  |  |
| CCC1(c2ccccc2)NC(=S)N(c2ccc(C)cc2)N1 (stereo not given) | 392% (active) | 198% (active) | 522% (active) | inactive |  |  |  |  |
| CCOc1ccc2nc(N3C(=O)/C(=C/c4ccc(Cl)cc4)NC3=S)sc2c1 | 283% (active) | 143% (active) | 416% (active) | inactive |  |  |  |  |
| Cc1onc(-c2ccccc2)c1C(=O)N1CCN(S(=O)(=O)c2ccc(OC(F)(F)F)cc2)CC1 |  |  |  | inactive | inactive | inactive | inactive |  |
| CSc1nc(Nc2ccc(Cl)cc2)c(C#N)c(=O)[nH]1 |  |  |  | inactive | inactive | inactive | inactive |  |
| CCOC(=O)c1ccccc1N1C(=O)CSC1=S |  |  |  | inactive | inactive | inactive | inactive |  |
| COc1cc(OC)cc(C(=O)NNC(=O)C(=O)Nc2cc(OC)c(Cl)cc2OC)c1 | 202% (active) | 64% (active) | 213% (active) | inactive |  |  |  |  |
| CC(C)c1nc2n[nH]c(N)c2c2c1CSC(C)(C)C2 |  | 31.5% (active) |  | inactive | inactive |  | inactive |  |
| CN1C=CC=C/C1=C1\SC(=S)N(Cc2ccccc2)C1=O |  |  |  | inactive | inactive | inactive | inactive |  |
| Cc1ccc2nc(N3CCN(Cc4ccc(F)cc4)C3=O)c(C)cc2c1 |  |  |  | inactive | inactive | inactive | inactive |  |
| COc1cc2c(cc1OC)C(C)N(C(=S)NC(=O)c1ccccc1)CC2 (stereo not given) | 141% (active) |  |  | inactive |  | inactive | inactive |  |
| Cc1ccc(-c2nc3ccccc3c(=O)n2O)cc1 | 169% (active) | 19% (active) | 171% (active) | inactive |  |  |  |  |
| CCCCn1c(N)c(C(=S)NC(=O)CC(C)(C)C)c(=O)n(C)c1=O | 140% (active) | 37.5% (active) | 148% (active) | inactive |  |  |  |  |
| Cc1ccc(OCC(=O)NC(=S)Nc2ccc(Br)cn2)cc1 |  | 19.5% (active) |  | inactive | inactive |  | inactive |  |
| COc1ccc(NC(=O)Cc2nnc(SCC(=O)c3ccc(F)cc3)n2C)cc1 |  |  |  | inactive | inactive | inactive | inactive |  |

| Compound | activation [1] | potentiation [2] | potentiation [3] | outcome [4] | outcome [1] | outcome [2] | outcome [3] | current potentiation [4] |
| --- | --- | --- | --- | --- | --- | --- | --- | --- |
| CCCc1cc(=O)n2[nH]cc(-c3ccc(Cl)cc3)c2n1 | 168% (active) | 36% (active) | 164% (active) | inactive |  |  |  |  |
| CC(/C=N/n1c(-c2ccc(C)cc2)n[nH]c1=S)=C\c1ccco1 |  |  |  | inactive | inactive | inactive | inactive |  |
| Oc1c(N=NC(=S)Nc2ccccc2F)c2ccccc2n1Cc1ccccc1Cl | 180% (active) | 81.5% (active) | 210% (active) | inactive |  |  |  |  |
| COc1cc(Br)cc(C=Nc2cccc(C(F)(F)F)c2)c1O |  |  |  | inactive | inactive | inactive | inactive |  |
| O=C(c1ccccc1[N+](=O)[O-])N1CCN(c2ccc(N3CCOCC3)nn2)CC1 |  |  |  | inactive | inactive | inactive | inactive |  |
| COC(=O)c1c(N2C(=O)CC(Sc3ncccc3C(=O)O)C2=O)sc(C)c1C (stereo not given) |  |  |  | inactive | inactive | inactive | inactive |  |
| CCC1(c2ccc(Cl)cc2)NC(=S)N(c2ccc(C)cc2)N1 (stereo not given) | 574% (active) | 302% (active) | 604% (active) | inactive |  |  |  |  |
| CCCc1cc(=O)[nH]c(SCC(=O)NC(=O)c2ccccc2)n1 |  |  |  | inactive | inactive | inactive | inactive |  |
| CCOc1ccc(-n2cc(C(=O)Nc3cccc(C)n3)c3cc(OC)c(OC)cc3c2=O)cc1 |  |  |  | inactive | inactive | inactive | inactive |  |
| COc1ccc(CNC(=O)C2CC(c3cccc(OC)c3)=NO2)cc1 (stereo not given) |  |  |  | inactive | inactive | inactive | inactive |  |
| Cc1ccc2cccnc2c1NC(=S)NC(=O)c1ccccc1 |  |  |  | inactive | inactive | inactive | inactive |  |
| OC[C@H]1O[C@H](OC[C@H]2O[C@H](OC[C@H]3O[C@H](O[C@]4(CO)O[C@H](CO)[C@@H](O)[C@@H]4O)[C@H](O)[C@@H](O)[C@@H]3O)[C@H](O)[C@@H](O)[C@H]2O)[C@H](O)[C@@H](O)[C@H]1O |  |  |  | inactive | inactive | inactive | inactive |  |
| OC(c1cc(C(F)(F)F)nc2c(Cl)cc(Cl)cc12)C1CCCCN1 (stereo not given) |  |  |  | inactive | inactive | inactive | inactive |  |
| S=c1nc(-c2ccc(Br)cc2)oc2c1CCCC2 |  | 37% (active) |  | inactive | inactive |  | inactive |  |
| CCn1nc(C)c(CNC(=O)C2CCC(=O)N(Cc3cccc(F)c3)C2)c1C (stereo not given) |  |  |  | inactive | inactive | inactive | inactive |  |
| COc1ccc(S(=O)(=O)Nc2cccc3ccc(O)cc23)cc1 |  |  |  | inactive | inactive | inactive | inactive |  |
| COc1ccccc1CNC(=O)c1oc2ccc(S(=O)(=O)N3CCOCC3)cc2c1C |  |  |  | inactive | inactive | inactive | inactive |  |
| Cc1ccc(C(=O)Sc2cccccc2=O)cc1 | 230% (active) | 37.5% (active) | 228% (active) | inactive |  |  |  |  |
| CC1(C)CC(=O)C2=C(C1)N(c1cccc(Cl)c1)C(=O)NC2(C(F)(F)F)C(F)(F)F |  | 19.5% (active) |  | inactive | inactive |  | inactive |  |
| O=C1CCC/C(=N\NC(=O)c2ccc(COc3cccc4cccnc34)cc2)C1 |  |  |  | inactive | inactive | inactive | inactive |  |
